Reference: article PMC4242840 (The Journal of Cell Biology, 2014)

Experiments:
[1] = system: pre-60S particles; assay: affinity purification of Rpl5-FTpA constructs; type: cell-based, Saccharomyces cerevisiae; settings: Flag-TEV-ProtA bait
In short: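 Rpl5 variants tagged with Flag-TEV-ProtA were purified from a 2-liter yeast culture pellet. Steps: IgG-Sepharose 90 min, TEV elution 120 min, FLAG beads 45 min, FLAG-peptide elution. Eluates were run alongside pre-60S particles purified via Nsa2-FTpA and FTpA-Rsa4, then analysed by SDS-PAGE and Western blot.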

[2] = system: intracellular localization in yeast; assay: in vivo localization of Rpl5-GFP; type: cell-based, Saccharomyces cerevisiae; settings: GFP fusion, wild-type strain, fluorescence microscopy
In short: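 A wild-type strain carried plasmid-borne Rpl5-GFP or Rpl5 Δloop2+3-GFP. Cells were grown to ~OD 0.5 in selective medium at 30°C, harvested and washed in water. They were imaged by fluorescence microscopy at room temperature (100×, NA 1.4 oil objective, EGFP filter set).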

[3] = system: RPL5 shuffle strain; assay: complementation of rpl5Δ; type: cell-based, Saccharomyces cerevisiae; settings: SDC+FOA, 30°C, 5 d
[4] = system: Rsa4 shuffle strain (rsa4Δ); assay: complementation of rsa4Δ; type: cell-based, Saccharomyces cerevisiae; settings: SDC+FOA, 30°C, 2 d
[5] = system: pre-60S particles; assay: association with pre-60S particles; type: cell-based, Saccharomyces cerevisiae; settings: 10–50% sucrose gradient, anti-ProtA Western blot
In short: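 Wild-type yeast expressed plasmid-borne NSA2-FTpA or nsa2 Y90A-FTpA. Cells were treated with cycloheximide for 15 min and lysed with glass beads. Whole-cell lysates were fractionated on 10–50% sucrose gradients (16 h, 27,000 rpm, 0.4 ml fractions), and fractions were probed by Western blot with anti-ProtA to detect tagged Nsa2.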

[6] = system: wild-type yeast growth; assay: dominant-negative phenotype upon GAL overexpression in wild-type yeast; type: cell-based, Saccharomyces cerevisiae; settings: GAL promoter, galactose medium, 30°C, 2 or 3 d
[7] = system: Nsa2; assay: in vitro binding assay of Rsa4 mutants with MBP-Nsa2; parameters: species or system Saccharomyces cerevisiae; settings: immobilized MBP-Nsa2, HIS-TEV-Rsa4 mutant in E. coli lysate; SDS-PAGE
In short: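 Bait and prey were expressed in E. coli by IPTG induction for 3 h. MBP-Nsa2 was prepurified on SP Sepharose and bound to amylose resin; HIS-TEV-Rsa4 variants were Ni-NTA-purified. Beads were incubated 45 min with a 5× excess of Rsa4 mixed with MBP-depleted E. coli lysate as competitor. Beads were washed in 20 mM Hepes pH 7.5, 200 mM NaCl, 1 mM DTT and eluted in SDS sample buffer (10 min, 65°C). Eluates were run on 4–12% SDS-PAGE with Coomassie staining.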

Row | Molecule | co-purified Spb1 and Nop2 [1] | co-purified particles / Syo1 [1] | co-purified Nsa2 ([1]; SDS-PAGE and Western blot) | co-purified Rpl10 (uL16) ([1]; SDS-PAGE and Western blot) | co-purified Rsa4 ([1]; SDS-PAGE and Western blot) | intracellular localization [2] | growth / viability (complementation) [3] | growth / viability (complementation) [4] | association with pre-60S particles [5] | dominant-negative phenotype upon overexpression [6] | binding to Nsa2 [7]
1 | Rpl5Δloop2+3 (protein) MAFQKDAKSSAYSSRFQTPFRRRREGKTDYYQRKRLVTQHKAKYNTPKYRLVVRFTNKDIICQIISSTITGDVVLAAAYSHELPRYGITHGLTNWAAAYATGLLIARRTLQKLGLDETYKGPRPFKVFLDIGLQRTTTGARVFGALKGASDGGLYVPHSENRFPGWDRIFGGHVSQYMEELADDDEERFSELFKGYLADDIDADSLEDIYTSAHEAIRADPAFKPTEKKFTKEQYAAESKKYRQTKLSKEERAARVAAKIAALAGQQ | enriched | recovered its import factor Syo1 ([Kressler et al., 2012a]) and pre-60S particles | normal amounts of Nsa2 | lacked Rpl10 (uL16) | reduced levels of Rsa4 | accumulated inside the nucleus | lethal phenotype |  |  |  | 
2 | Rsa4 Y448E (protein) MSTLIPPPSKKQKKEAQLPREVAIIPKDLPNVSIKFQALDTGDNVGGALRVPGAISEKQLEELLNQLNGTSDDPVPYTFSCTIQGKKASDPVKTIDITDNLYSSLIKPGYNSTEDQITLLYTPRAVFKVKPVTRSSSAIAGHGSTILCSAFAPHTSSRMVTGAGDNTARIWDCDTQTPMHTLKGHYNWVLCVSWSPDGEVIATGSMDNTIRLWDPKSGQCLGDALRGHSKWITSLSWEPIHLVKPGSKPRLASSSKDGTIKIWDTVSRVCQYTMSGHTNSVSCVKWGGQGLLYSGSHDRTVRVWDINSQGRCINILKSHAHWVNHLSLSTDYALRIGAFDHTGKKPSTPEEAQKKALENYEKICKKNGNSEEMMVTASDDYTMFLWNPLKSTKPIARMTGHQKLVNHVAFSPDGRYIVSASFDNSIKLWDGRDGKFISTFRGHVASVEQVAWSSDCRLLVSCSKDTTLKVWDVRTRKLSVDLPGHKDEVYTVDWSVDGKRVCSGGKDKMVRLWTH |  |  |  |  |  |  |  | blocked cell growth in vivo | partly impaired in association with pre-60S particles | less pronounced dominant-negative phenotype | impaired binding to Nsa2 in vitro
